Active and inactive are the calls of the source. The calls are words filed in the database; no cut-off is given here. Where a SMILES comes first, the peptide text is derived from it.

In experiment [1] the test system is Hepacivirus hominis. The experiment can be described thus: Inhibition of HCV envelope glycoprotein E2 to human Huh 7.5.1 cells after 1 hr by flow cytometry relative to control. The method in brief: (§1)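 E2 protein (0.25 μg) was preincubated with peptide (250 nM, or a concentration series), 120 nM CD81, 50 IU heparin, or combinations in 100 μl PBS for 1 h at 37°C. The mix was added to 1 × 10⁶ Huh-7.5.1 cells for 30 min at 37°C. Cell-bound E2 was stained with anti-E2 polyclonal and PE anti-rabbit IgG and measured by flow cytometry. Percent inhibition was calculated (means ± SEM, 3–4 experiments).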

Experiment [2] in a line: Binding affinity to HCV envelope glycoprotein E2 by surface plasmon resonance assay. Set-up: species or system Hepacivirus hominis. In short, it runs like this:
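Surface plasmon resonance on a Biacore 1000 measured binding of E2 protein to the peptides. K_on and K_off were calculated from the association and dissociation phases of the best-fitted binding curves.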
In general terms: SPR reads the build-up and loss of mass on a sensor chip optically.

Experiment [3] deals with Hepacivirus hominis. Put plainly: Inhibition of HCV envelope glycoprotein E2 to human Huh 7.5.1 cells after 1 hr by flow cytometry. In short, it runs like this:
as §1
For orientation: In flow cytometry, cells or beads pass a laser one at a time.

Experiment [4] concerns Hepatitis C virus subtype 2a. The experiment can be described thus: Binding affinity to HCV 2a envelope glycoprotein E2. The method in brief:
(§2)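 HepG2 cells stably expressing E1E2 of genotypes 1–6 were established by G418 selection, with parental HepG2 as control. E2 of each genotype was detected with the selected peptide (means ± SEM, three independent experiments).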

Experiment [5] concerns CT26. Put plainly: Inhibition of HCV envelope glycoprotein E2 to […] cells expressing SR-B1 after 1 hr by flow cytometry. As to conditions: Hepacivirus hominis. Format: cell-based.
The subject of experiment [6] is Hepatitis C virus subtype 5a. Put plainly: Binding affinity to HCV 5a envelope glycoprotein E2. In short, it runs like this:
as §2

In experiment [7] the test system is Hepatitis C virus. The experiment can be described thus: Antiviral activity against HCV 2a JFH-1 in human Huh 7.5.1 cells cytoplasm assessed as inhibition of viral infection at 100 to 500 nM after 4 hrs by immunofluorescence staining. Format: functional, organism-based. As to conditions: Hepacivirus hominis. The method in brief:
(§3)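 Cells were washed and E2 was read out in two ways. Western blot used anti-E2 with β-actin as the internal control. Immunofluorescence used 4% paraformaldehyde fixation, rabbit anti-E2 with FITC anti-rabbit IgG for 4 h, and PI nuclear stain. Mean fluorescence was measured by confocal microscopy (means ± SEM, three experiments).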

Experiment [8] concerns Hepatitis C virus. The experiment can be described thus: Antiviral activity against HCV 2a JFH-1 in human Huh 7.5.1 cells cytoplasm assessed as inhibition of viral infection at 100 to 500 nM after 4 hrs by RT-PCR analysis. Format: functional, organism-based. The conditions noted are these: Hepacivirus hominis, in the assay text read “after overnight incubation” for “after 4 hrs”. In short, it runs like this:
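Huh-7.5.1 cells (4.5 × 10⁵/well) were co-cultured overnight at 37°C with 200 μl (7 × 10⁷ copies) of JFH-1 HCVcc and peptide at different final concentrations. After washing in DEPC-PBS, total RNA was extracted with Trizol and reverse transcribed. Intracellular HCV RNA was quantified by real-time PCR using 5′ NCR primers and normalized to GAPDH mRNA (means ± SEM, three experiments).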

Experiment [9] relates to Hepacivirus hominis. Put plainly: Ratio of binding affinity for HCV 1b envelope glycoprotein E2 to binding affinity for HCV 3a envelope glycoprotein E2. The method in brief: as §2
Experiment [10] relates to Hepacivirus hominis. Put plainly: Ratio of binding affinity for HCV 1a envelope glycoprotein E2 to binding affinity for HCV 6a envelope glycoprotein E2. In short, it runs like this: as §2
Experiment [11] deals with Hepatitis C virus subtype 6a. Put plainly: Binding affinity to HCV 6a envelope glycoprotein E2. The method in brief: as §2
Experiment [12] has as its system Hepacivirus hominis. The experiment can be described thus: Ratio of binding affinity for HCV 2a envelope glycoprotein E2 to binding affinity for HCV 5a envelope glycoprotein E2. In short, it runs like this:
as §2

In experiment [13] the test system is CT26. Put plainly: Inhibition of HCV envelope glycoprotein E2 to […] cells expressing CLDN1 after 1 hr by flow cytometry. Type of experiment: cell-based. The conditions noted are these: Hepacivirus hominis.
Experiment [14] has as its system Hepacivirus hominis. Put plainly: Ratio of binding affinity for HCV 2a envelope glycoprotein E2 to binding affinity for HCV 3a envelope glycoprotein E2. In short, it runs like this: as §2
The test system of experiment [15] is Hepatitis C virus subtype 3a. The experiment can be described thus: Binding affinity to HCV 3a envelope glycoprotein E2. In short, it runs like this:
as §2

Experiment [16] has as its system Hepatitis C virus subtype 4a. The experiment can be described thus: Binding affinity to HCV 4a envelope glycoprotein E2. The method in brief:
as §2

Experiment [17] relates to CT26. The experiment can be described thus: Inhibition of HCV envelope glycoprotein E2 to […] cells expressing OCLN after 1 hr by flow cytometry. Format: cell-based. As to conditions: Hepacivirus hominis.
For experiment [18], the system named is Hepacivirus hominis. Put plainly: Ratio of binding affinity for HCV 2a envelope glycoprotein E2 to binding affinity for HCV 4a envelope glycoprotein E2. In short, it runs like this: as §2
Experiment [19] has as its system Hepacivirus hominis. Put plainly: Ratio of binding affinity for HCV 1a envelope glycoprotein E2 to binding affinity for HCV 4a envelope glycoprotein E2. The method in brief:
as §2

Experiment [20] concerns Hepacivirus hominis. The experiment can be described thus: Ratio of binding affinity for HCV 1b envelope glycoprotein E2 to binding affinity for HCV 4a envelope glycoprotein E2. The method in brief:
as §2

In experiment [21] the test system is Hepatitis C virus JFH-1. The experiment can be described thus: Binding affinity to HCV 2a JFH-1 viral particle after 1 hr by indirect ELISA. The method in brief: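 Wells were coated with 3 × 10⁵ JFH-1 HCVcc particles per well in carbonate buffer pH 9.6 (7 h, 4°C) and blocked with 1% BSA at 4°C overnight. Control culture medium served as comparison. Biotin-labelled peptide at different concentrations was incubated 30 min at 37°C, followed by HRP-streptavidin (1:1,000) for 1 h at 37°C. Signal was developed with o-phenylenediamine and read at A450 (triplicates; six experiments).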

For experiment [22], the system named is Hepatitis C virus. Put plainly: Antiviral activity against HCV 2a JFH-1 in human Huh 7.5.1 cells assessed as inhibition of viral infection at 100 to 500 nM after 4 hrs by immunofluorescence staining. The conditions noted are these: Hepacivirus hominis, in the assay text read “after overnight incubation” for “after 4 hrs”. Type of experiment: functional, organism-based. The method in brief:
as §3

In experiment [23] the test system is CT26. The experiment can be described thus: Inhibition of HCV envelope glycoprotein E2 to […] cells expressing CD81 after 1 hr by flow cytometry. The conditions noted are these: Hepacivirus hominis. Type of experiment: cell-based.
The subject of experiment [24] is Hepacivirus hominis. The experiment can be described thus: Ratio of binding affinity for HCV 2a envelope glycoprotein E2 to binding affinity for HCV 6a envelope glycoprotein E2. The method in brief: as §2
The test system of experiment [25] is Hepatitis C virus. Put plainly: Binding affinity to HCV in […] healthy human serum after 1 hr by sandwich ELISA. The conditions noted are these: Hepacivirus hominis. Type of experiment: cell-free. In short, it runs like this:
(§4)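 Sandwich ELISA with wells coated with 0.3 nM peptide and blocked with 2% BSA at 4°C overnight. Serum (100 μl) from HCV antibody/RNA-positive patients (n = 50) or negative healthy donors (n = 55) was incubated 30 min at 37°C. Captured particles were detected with rabbit anti-E2 polyclonal (1:150, 1 h, 37°C), then HRP-labelled reagent, read at A450, and analysed by a nonparametric method.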
For orientation: In an ELISA, binding on a coated surface is turned into a signal by an enzyme label.

Experiment [26] has as its system Hepatitis C virus. Put plainly: Binding affinity to HCV in virus infected patient serum after 1 hr by sandwich ELISA. The conditions noted are these: Hepacivirus hominis. The method in brief:
as §4

Experiment [27] concerns Hepacivirus hominis. The experiment can be described thus: Ratio of binding affinity for HCV 1b envelope glycoprotein E2 to binding affinity for HCV 6a envelope glycoprotein E2. The method in brief:
as §2

Experiment [28] concerns Hepacivirus hominis. Put plainly: Ratio of binding affinity for HCV 1b envelope glycoprotein E2 to binding affinity for HCV 5a envelope glycoprotein E2. The method in brief:
as §2

Experiment [29] has as its system Hepatitis C virus. The experiment can be described thus: Binding affinity to HCV 1b envelope glycoprotein E2. As to conditions: Hepatitis C virus subtype 1b. In short, it runs like this: as §2
For experiment [30], the system named is Hepatitis C virus. Put plainly: Antiviral activity against HCV 2a JFH-1 in human Huh 7.5.1 cells assessed as inhibition of viral infection at 100 to 500 nM after 4 hrs by Western blotting. Type of experiment: functional, organism-based. The conditions noted are these: Hepacivirus hominis. The method in brief: as §3
For experiment [31], the system named is Hepacivirus hominis. The experiment can be described thus: Ratio of binding affinity for HCV 1a envelope glycoprotein E2 to binding affinity for HCV 5a envelope glycoprotein E2. In short, it runs like this: as §2
Experiment [32] deals with Hepatitis C virus subtype 1a. Put plainly: Binding affinity to HCV 1a envelope glycoprotein E2. The method in brief: as §2
Experiment [33] relates to Hepacivirus hominis. The experiment can be described thus: Ratio of binding affinity for HCV 1a envelope glycoprotein E2 to binding affinity for HCV 3a envelope glycoprotein E2. The method in brief: as §2
The subject of experiment [34] is Hepacivirus hominis. The experiment can be described thus: Binding affinity to HCV GST-tagged envelope glycoprotein E2 after 1 hr by ELISA. The method in brief:
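Indirect ELISA on wells coated with 0.3 nM E2-GST or GST (4°C, 7 h) and blocked with 2% BSA (37°C, 2 h). Biotin-labelled peptide at various concentrations was added for 30 min at 37°C, then HRP-streptavidin (1:1,000) for 1 h at 37°C. Signal was developed with o-phenylenediamine and read at 450 nm.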

As a reminder, the Kd is the equilibrium constant for the complex coming apart. For the compound `N=C(N)NCCC[C@H](NC(=O)CNC(=O)[C@H](Cc1ccccc1)NC(=O)CN)C(=O)N[C@@H](Cc1ccc(O)cc1)C(=O)N[C@@H](CCCNC(=N)N)C(=O)N[C@@H](CCCNC(=N)N)C(=O)N[C@@H](Cc1cnc[nH]1)C(=O)NCC(=O)N[C@@H](CO)C(=O)N1CCC[C@H]1C(=O)N[C@@H](Cc1c[nH]c2ccccc12)C(=O)O` (H-GFGRYRRHGSPW-OH), the cell-bound E2 remaining in experiment [1] was determined as 32%. Also, the Kd in experiment [2] (read-out: Kd) is 50 nM.
The compound `CC[C@H](C)[C@H](NC(=O)[C@@H](NC(=O)[C@H](CC(C)C)NC(=O)[C@@H](NC(=O)[C@H](CO)NC(=O)[C@@H](N)CC(C)C)C(C)C)C(C)C)C(=O)N[C@@H](CO)C(=O)N[C@@H](CCSC)C(=O)N[C@@H](Cc1ccccc1)C(=O)N[C@@H](CC(N)=O)C(=O)N[C@@H](C)C(=O)N[C@H](C(=O)O)C(C)C` (H-LSVLVISMFNAV-OH) yielded a cell-bound E2 remaining in [1] of 30%. For the same compound, the Kd result in experiment [2] is listed as “Not Active”.
As for `CC[C@H](C)[C@H](NC(=O)[C@H](C)NC(=O)[C@@H](N)CCSC)C(=O)NCC(=O)N1CCC[C@H]1C(=O)N[C@@H](Cc1ccc(O)cc1)C(=O)N1CCC[C@H]1C(=O)N[C@@H](C)C(=O)N[C@@H](CS)C(=O)NCC(=O)N[C@@H](CO)C(=O)NCC(=O)O` (H-MAIGPYPACGSG-OH), the inhibition entry in experiment [3] is “Dose-dependent effect”. The compound further registered a cell-bound E2 remaining in experiment [1] of 7%. Moreover, the dissociation constant (Kd) in [2] (read-out: Kd) was determined as 43 nM.
Turning to `CSCC[C@H](NC(=O)[C@@H](NC(=O)[C@H](CC(C)C)NC(=O)[C@@H]1CCCN1C(=O)[C@H](Cc1c[nH]c2ccccc12)NC(=O)[C@H](CC(N)=O)NC(=O)[C@H](CCCNC(=N)N)NC(=O)[C@H](Cc1cnc[nH]1)NC(=O)[C@H](CCCNC(=N)N)NC(=O)[C@H](C)NC(=O)[C@@H](N)CCSC)C(C)C)C(=O)N[C@H](C(=O)O)C(C)C` (H-MARHRNWPLVMV-OH), the outcome in [4], in experiment [6], in experiment [7], in [8], in experiment [11] and in experiment [15] was Active. Further, the outcome in [16], in experiment [26], in experiment [29] and in [32] was Active. In addition, the inhibition result in experiment [5], in [13] and in [17] was “inactive” in each case. Moreover, in experiment [3], the inhibition result is “Dose-dependent effect”. Also, the Ratio in experiment [9], in [10], in experiment [12], in experiment [14], in experiment [18] and in experiment [19] was 2 in each case. Besides, the Ratio in experiment [20], in experiment [24], in experiment [27], in experiment [28], in experiment [31] and in experiment [33] was 2 in each case. Also, the Activity entry in [21], in [22], in experiment [30] and in experiment [34] was “Dose-dependent effect” in each case. In addition, the inhibition result in experiment [23] is “Active”. Besides, in [25], the result was inactive. In addition, the Kd in experiment [2] (read-out: Kd) stood at 19 nM.

Values taken from ChEMBL document CHEMBL1687759, “Functional selection of hepatitis C virus envelope E2-binding Peptide ligands by using ribosome display” (Antimicrob Agents Chemother, 2010).
